How the values were obtained:
[1] = test system: COLO 205; assay: Induction of cell cycle arrest in human COLO205 cells assessed as accumulation at G2 phase at 1 uM after 48 hrs by propidium iodide staining based flow cytometry (reference value: 13.2%); assay type: functional
[2] = test system: COLO 205; assay: Induction of mitochondrial membrane potential loss in human COLO205 cells at 1 uM after 48 hrs by Rh-123 staining based flow cytometry (reference value: 12.4%); assay type: functional
[3] = test system: COLO 205; assay: Induction of apoptosis in human COLO205 cells assessed as accumulation at subG1 phase at 1 uM after 48 hrs by propidium iodide staining based flow cytometry (reference value: 12%); assay type: functional
[4] = test system: COLO 205; assay: Induction of cell cycle arrest in human COLO205 cells assessed as accumulation at G1 phase at 1 uM after 48 hrs by propidium iodide staining based flow cytometry (reference value: 45.7%); assay type: functional
[5] = test system: COLO 205; assay: Induction of cell cycle arrest in human COLO205 cells assessed as accumulation at S phase at 1 uM after 48 hrs by propidium iodide staining based flow cytometry (reference value: 13.8%); assay type: functional
[6] = test system: A-431; assay: Cytotoxicity against human A431 cells after 24 hrs by MTT assay; assay type: functional, cell-based; conditions: A-431, 24 h
Outline: (§1)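 Cells kept in DMEM with 10% foetal calf serum, penicillin and streptomycin, at 37 °C under 5% CO2. For assays serum lowered to 3%. Cells treated with test material at 0.04–60 µM for 24 h, then MTT (250 µg/mL) for 3 h. Formazan OD read at 570 nm. IC50 by non-linear regression, mean of triplicates. BEZ-235 as positive control.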

[7] = test system: T47D; assay: Cytotoxicity against human T47D cells after 24 hrs by MTT assay; assay type: functional, cell-based; outline: as §1
[8] = Cytotoxicity against human NCI-H322 cells after 24 hrs by MTT assay; assay type: functional, cell-based; conditions: NCI-H322, 24 h; outline: as §1
[9] = test system: COLO 205; assay: Cytotoxicity against human COLO205 cells after 24 hrs by MTT assay; assay type: functional, cell-based; conditions: COLO 205, 24 h; outline: as §1
[10] = test system: A549; assay: Cytotoxicity against human A549 cells after 24 hrs by MTT assay; assay type: functional, cell-based; conditions: A549, 24 h; outline: as §1
[11] = Cytotoxicity against human HCT116 cells after 24 hrs by MTT assay; assay type: functional, cell-based; conditions: HCT-116, 24 h; outline: as §1
[12] = Cytotoxicity against human PC3 cells after 24 hrs by MTT assay; assay type: functional, cell-based; conditions: PC-3, 24 h; outline: as §1

| SMILES | Activity [1] [%] | Activity [2] [%] | Activity [3] [%] | Activity [4] [%] | Activity [5] [%] | IC50 [6] [µM] | IC50 [7] [µM] | IC50 [8] [µM] | IC50 [9] [µM] | IC50 [10] [µM] | IC50 [11] [µM] | IC50 [12] [µM] |
| --- | --- | --- | --- | --- | --- | --- | --- | --- | --- | --- | --- | --- |
| CC[C@@]1(O)C(=O)OCc2c1cc1n(c2=O)Cc2cc3ccccc3nc2-1 [CAMPTOTHECIN] | 2.2 | 30.8 | 69.4 | 11 | 4.9 |  |  |  |  |  |  |  |
| COc1ccc(/C=C\C(=O)O)c(OCc2cn(-c3ccc(NC(C)=O)cc3)nn2)c1CC=C(C)C |  |  |  |  |  | 23.4 | 17.4 | 45.7 | 22.6 |  |  |  |
| COc1ccc2ccc(=O)oc2c1CC=C(C)C [OSTHOLE] |  |  |  |  |  | 23.2 | 42.4 | 30.9 | > 60 | 46.2 | 30.2 | 24.8 |
| COc1ccc(/C=C\C(=O)O)c(OCc2cn(-c3ccccc3I)nn2)c1CC=C(C)C |  |  |  |  |  | 32.7 |  | 42.3 |  | 2.2 | 23.1 |  |
| COc1ccc(/C=C\C(=O)O)c(OCc2cn(CC(O)c3ccccc3)nn2)c1CC=C(C)C (stereo not given) |  |  |  |  |  |  | 17.3 | 35.4 | 43 |  | 45.3 | 14.2 |
| COc1ccc(/C=C\C(=O)O)c(OCc2cn(-c3ccccc3)nn2)c1CC=C(C)C |  |  |  |  |  | 21.2 | 34.1 | 29.2 | 32.3 | 40.5 | 26 | 35 |
| COc1ccc(/C=C\C(=O)O)c(OCc2cn(-c3ccccc3F)nn2)c1CC=C(C)C |  |  |  |  |  | 12.4 | 11 | 45.6 | 14.5 |  |  | 24.2 |
| COc1ccc(/C=C\C(=O)O)c(OCc2cn(-c3ccccc3C#N)nn2)c1CC=C(C)C |  |  |  |  |  | 10.3 | 8.8 | 14.4 | 3.2 | 38.6 | 38.3 |  |
| COc1ccccc1-n1cc(COc2c(/C=C\C(=O)O)ccc(OC)c2CC=C(C)C)nn1 |  |  |  |  |  | 32.6 |  | 41.5 | 12.2 | 43 | 32.2 |  |
| COc1ccc(/C=C\C(=O)O)c(OCc2cn(-c3ccccc3C(=O)N3CCC(O)C3)nn2)c1CC=C(C)C (stereo not given) |  |  |  |  |  | 31.5 | 13.4 |  | 25.4 |  | 32 | 36.2 |
| COc1ccc(/C=C\C(=O)O)c(OCc2cn(-c3cccc([N+](=O)[O-])c3)nn2)c1CC=C(C)C |  |  |  |  |  | 18.4 | 15.4 | 43.2 | 6.9 |  | 27.3 | 42.1 |
| COc1ccc(/C=C\C(=O)O)c(OCc2cn(-c3ccc(C#N)cc3)nn2)c1CC=C(C)C |  |  |  |  |  | 23 | 10.2 | 18.6 | 32 | 42.2 | 21 |  |

— ChEMBL document CHEMBL3352770, “Click chemistry inspired synthesis and bioevaluation of novel triazolyl derivatives of osthol as potent cytotoxic agents” (Eur J Med Chem, 2014)
